Source: ChEMBL document CHEMBL4325899, “Synthesis and photocytotoxic activity of [1,2,3]triazolo[4,5-h][1,6]naphthyridines and [1,3]oxazolo[5,4-h][1,6]naphthyridines” (Eur J Med Chem, 2019)
Calls of active or inactive are those of the source. The rule behind the calls is not given here.

Legend:
[1] = Solubility of the compound in DMSO; type: physicochemical
[2] = Phototoxicity index, ratio of CC50 for human MCF10A cells to EC50 for human MCF10A cells under UV irradiation at 1.5 J/cm2; type: cell-based, MCF-10A; details: read-out: Ratio CC50/EC50
[3] = Drug localization in cytoplasm of human MCF7 cells assessed as punctate formation at 2 uM measured within 10 mins by confocal microscopic analysis; type: ADME, subcellular; details: mcf7, 10 min
MCF7 [4] = experiment: Cell cycle arrest in human MCF7 cells assessed as accumulation of cells at G2/M phase at EC75 after 24 hrs under UV-irradiation by propidium iodide staining-based flow cytometric analysis (reference value: 26.3%); type: functional
MCF7 [5] = experiment: Cell cycle arrest in human MCF7 cells assessed as accumulation of cells at G2/M phase at EC25 after 24 hrs under UV-irradiation by propidium iodide staining-based flow cytometric analysis (reference value: 26.3%); type: functional
MCF7 [6] = experiment: Induction of lysosomal activation in human MCF7 cells at 2 uM after 20 mins in presence of UV irradiation by Lysotracker Green DND 26 staining-based confocal microscopic analysis; type: functional, cell-based
Method in brief: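 MCF7 cells (4x10⁵) on glass slides were loaded with LysoTracker Green DND-26 (175 nM) for 45 min in phenol-red-free, serum-free medium, before 2 µM compound with or without UV activation. Cells were fixed in 2% PFA 20 min or 2 h after UV and imaged confocally (ex 488 nm, em 500–530 nm). Controls were untreated cells with and without irradiation, and cells given PMA (400 nM).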

A-375 = experiment: Phototoxicity against human A375 cells preincubated for 5 mins followed by compound washout and subsequent UV irradiation at 1.5 J/cm2 for 5 mins measured after 72 hrs by MTT assay; type: functional, cell-based; details: A-375, light or radiation study
Method in brief: (§1)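 Compounds were diluted in DMSO (0.5% final), applied in triplicate for 5 min, then washed out with PBS. After medium removal, cells were irradiated on ice for 5 min at 365 nm (1.5 J/cm²) and then kept 72 h at 37 °C. Viability was read by MTT at 540 nm and expressed relative to 0.5% DMSO controls given the same treatment. EC50 is the concentration killing 50%, as the mean ± SD of at least three experiments.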

MCF7 [7] = experiment: Phototoxicity against human MCF7 cells preincubated for 5 mins followed by compound washout and subsequent UV irradiation at 1.5 J/cm2 for 5 mins measured after 72 hrs by MTT assay; type: functional, cell-based; details: MCF7, light or radiation study; method in brief: as §1
[8] = Dark toxicity against human HT-29 cells preincubated for 5 mins followed by compound washout and measured after 72 hrs by MTT assay; type: cell-based
Method in brief: (§2)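 Cells were plated and allowed to attach overnight. Compounds were diluted in DMSO (0.5% final), with each concentration in triplicate, and applied for 5 min. Cells were then washed in PBS and given fresh medium. Without irradiation, cells were held 72 h at up to 50 μM. MTT (5 mg/mL stock) was added for 4 h, crystals were dissolved in SDS/HCl overnight, and absorbance was read at 540 nm. CC50 is the concentration killing 50% of cells, taken as the mean of at least three experiments.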

HT-29 [9] = experiment: Phototoxicity against human HT-29 cells preincubated for 5 mins followed by compound washout and subsequent UV irradiation at 1.5 J/cm2 for 5 mins measured after 72 hrs by MTT assay; type: functional, cell-based; details: HT-29, light or radiation study; method in brief: as §1
[10] = Drug localization in cytoplasm of human MCF7 cells at 2 uM measured after 30 to 60 mins by confocal microscopic analysis; type: ADME, subcellular; details: mcf7, 2 µM
MCF7 [11] = experiment: Induction of mitochondrial dysfunction in human MCF7 cells assessed as organelle swelling at 2 uM after 120 mins in presence of UV irradiation by Mitotracker Orange CMTM-ROS staining-based confocal microscopic analysis; type: functional, cell-based
Method in brief: (§3)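 MCF7 cells (4x10⁵) were plated on glass slides for 24 h. They were then loaded with MitoTracker Orange CMTM-ROS (150 nM) for 45 min in phenol-red-free, serum-free medium, before 2 µM compound and UV photoactivation. Cells were fixed in 2% PFA 20 min or 2 h after UV and imaged confocally (ex 543 nm, em 560–620 nm). PMA (400 nM) served as ROS-inducer control.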

MCF7 [12] = experiment: Induction of mitochondrial dysfunction in human MCF7 cells assessed as organelles fusion at 2 uM after 120 mins in presence of UV irradiation by Mitotracker Orange CMTM-ROS staining-based confocal microscopic analysis; type: functional, cell-based; method in brief: as §3
MCF7 [13] = experiment: Induction of mitochondrial dysfunction in human MCF7 cells assessed as perinuclear clustering at 2 uM after 20 mins in presence of UV irradiation by Mitotracker Orange CMTM-ROS staining-based confocal microscopic analysis; type: functional, cell-based; method in brief: as §3
[14] = Dark toxicity against human MCF10A cells preincubated for 5 mins followed by compound washout and measured after 72 hrs by MTT assay; type: cell-based, MCF-10A; method in brief: as §2
HT-29 [15] = experiment: Phototoxicity index, ratio of CC50 for human HT-29 cells to EC50 for human HT-29 cells under UV irradiation at 1.5 J/cm2
MCF7 [16] = experiment: Induction of apoptosis in human MCF7 cells assessed as necrotic cells at EC25 to EC75 after 4 hrs in presence of photoirradiation by Annexin V-FITC/propidium iodide staining-based flow cytometric analysis relative to control; type: functional
MCF7 [17] = experiment: Induction of ROS generation in human MCF7 cells at 0.5 to 2 uM preincubated for 30 mins followed by irradiation at 1.5 J/cm2 for 2 hrs by H2DCFDA probe-based fluorescence assay (reference value: 100%); type: functional
Method in brief: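 MCF7 cells (3x10⁴) were plated 24 h ahead to reach 80–90% confluence. Compounds were applied for 30 min in phenol-red-free, serum-free medium, and H2DCFDA (10 µM) was added 15 min before irradiation (1.5 J/cm², ~365 nm) or no irradiation. DCF fluorescence (485/535 nm) was read 2 h after light and expressed relative to untreated controls (100%). PMA (400 nM) served as positive control; three independent experiments.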

MCF7 [18] = experiment: Cell cycle arrest in human MCF7 cells assessed as accumulation of cells at S phase at EC75 after 24 hrs under UV-irradiation by propidium iodide staining-based flow cytometric analysis (reference value: 24.7%); type: functional
MCF7 [19] = experiment: Cell cycle arrest in human MCF7 cells assessed as accumulation of cells at G0/G1 phase at EC50 after 24 hrs under UV-irradiation by propidium iodide staining-based flow cytometric analysis (reference value: 44.2%); type: functional
MCF7 [20] = experiment: Cell cycle arrest in human MCF7 cells assessed as accumulation of cells at S phase at EC50 after 24 hrs under UV-irradiation by propidium iodide staining-based flow cytometric analysis (reference value: 24.7%); type: functional
MCF7 [21] = experiment: Induction of ROS generation in human MCF7 cells at 0.5 to 2 uM preincubated for 30 mins followed by irradiation at 1.5 J/cm2 for 2 hrs in presence of NAC by H2DCFDA probe-based fluorescence assay; type: functional, cell-based
Method in brief: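 This is the DCF assay in MCF7 cells run as for irradiated samples (30 min compound, 10 µM H2DCFDA, 1.5 J/cm²). Before treatment, cells were pre-incubated with N-acetylcysteine at […]. Fluorescence was read 2 h after light exposure, relative to irradiated untreated controls, with three independent experiments.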

COc1ccc(-c2nc3c(nc(C)c4ccc(-c5ccccc5)nc43)o2)cc1
solubility [1]: Soluble
selectivity ratio [2]: > 58
Drug uptake [3]: Active
Activity (MCF7 [4]): 26.9%
Activity (MCF7 [5]): 26.8%
Activity (MCF7 [6]): Active
EC50 (A-375): 11 nM
EC50 (MCF7 [7]): 10 nM
CC50 at 72 h [8]: > 50000 nM
EC50 (HT-29 [9]): 12 nM
Drug uptake [10]: Active
Activity (MCF7 [11]): Active
Activity (MCF7 [12]): Active
Activity (MCF7 [13]): Active
CC50 at 72 h [14]: > 50000 nM
Ratio CC50/EC50 (HT-29 [15]): >4167
Activity (MCF7 [16]): 10%
Activity (MCF7 [17]): 227%
Activity (MCF7 [18]): 26.3%
Activity (MCF7 [19]): 43.1%
Activity (MCF7 [20]): 25.6%
Activity (MCF7 [21]): inactive
